# Bioassay records: PubChem BioAssay, Johns Hopkins Ion Channel Center
# An excerpt weighted towards active compounds, which were near 3.1% of everything screened.
# hERG rescue – hERG (human) protection from proarrhythmic block; actives 0.51% (n = 310,000); CHO-hERG, FluxOR thallium flux, dofetilide IC70 present; activation (rescue from dofetilide block), less the hit threshold, % at 10 µM; AID 1511;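 active = activation above the mean of controls blocked by dofetilide plus 5 SD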;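 also: thallium influx through hERG after potassium depolarization seen as dye fluorescence rise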
# KCNQ1 pot – potentiators or activators of human KCNQ1 potassium channel | P51787 | CHO-K1 KCNQ1, thallium flux FluxOR fluorescence; active compounds read high | B-score at 10 µM | actives 0.35% (n = 310,000);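 active = fluorescence ratio B-score, a plate-corrected score, at least three library SD, with initial intensity B-score within 5 SD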
#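 assay system = KCNQ1-transfected CHO-K1 cells | medium = assay buffer with matched DMSO | probe or stimulus = depolarizing K+/Tl+ stimulus, K2SO4 and Tl2SO4 each 12.5 mM in 5x stock | dosing = single dose | incubation = dye 90 min, compound 20 min, room temperature | detection = kinetic FluxOR fluorescence, 10 s baseline plus 110 s post-stimulus | evaluation = ratio B score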
# KCNK9 inh – inhibitors of human KCNK9 two-pore domain potassium channel; Q9NPC2; B-score at 10 µM; actives 1.2% (n = 310,000); HEK293 KCNK9, FluxOR thallium flux fluorescence; active compounds read low;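 active = ratio B-score over 3 SD below the library mean, with starting fluorescence within 5 SD of its mean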;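 also: negative B-score means less thallium flux so channel inhibition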
# KCNK3 block – human KCNK3 channel inhibition, primary screen; B-score at 10 µM; AID 602410; actives 0.84% (n = 340,000); O14649; CHO-KCNK3 thallium flux, FluxOR fluorescence; active compounds read low;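 active = B-score under library mean minus 4 SD, starting fluorescence ratio at most library mean plus 5 SD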;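 also: more negative B-score means stronger inhibition of thallium flux through KCNK3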
# Target sequence (O14649 whole entry, looked up): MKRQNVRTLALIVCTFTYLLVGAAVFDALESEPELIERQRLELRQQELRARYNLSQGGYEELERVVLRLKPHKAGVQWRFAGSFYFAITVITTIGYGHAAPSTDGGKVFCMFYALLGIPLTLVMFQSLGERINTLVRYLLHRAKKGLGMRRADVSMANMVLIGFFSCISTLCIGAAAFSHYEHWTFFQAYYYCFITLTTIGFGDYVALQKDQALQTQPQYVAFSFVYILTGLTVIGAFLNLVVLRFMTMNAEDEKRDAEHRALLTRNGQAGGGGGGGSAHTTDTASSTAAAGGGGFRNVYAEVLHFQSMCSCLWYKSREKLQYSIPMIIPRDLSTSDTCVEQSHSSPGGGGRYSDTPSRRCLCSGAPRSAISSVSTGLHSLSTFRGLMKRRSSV
# KCNQ1 inh – inhibitors of human KCNQ1 potassium channel; AID 2642; actives 1.3% (n = 310,000); CHO-K1 KCNQ1, FluxOR thallium flux fluorescence; active compounds read high; B-score at 10 µM; P51787;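 active = compounds whose thallium flux B-score, printed positive for inhibition, exceeds three library SD while starting fluorescence stays within three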;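 also: channel opened by potassium depolarization with thallium stimulus after 20 min compound exposure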
# Numbers without * were called inactive; i = inactive; nt = no result shown.
SMILES,hERG rescue,KCNQ1 pot,KCNK9 inh,KCNK3 block,KCNQ1 inh
Cc1ccc(Nc2cc(C)nc(NCc3ccccc3)n2)cc1,-31,i,i,i,i
O=c1ccc(S(=O)(=O)N2CCCC2)cn1Cc1ccc(Cl)cc1Cl,nt,nt,nt,i,nt
CC1CCCCN1CC(=O)Nc1ccc2c(c1)OCO2 (configuration not stated),nt,nt,nt,i,nt
CC(C)C(OC(=O)Cn1nnc2ccccc21)C(=O)NC1CCCC1 (configuration not stated),-5,i,i,i,i
COC(=O)c1ccccc1NC(=O)c1cn(-c2ccc(C)c(C)c2)c(=O)c2ccccc12,-5,i,i,i,8*
COc1cccc2cc(C(=O)CS(=O)(=O)c3ccc(Cl)cc3)c(=O)oc12,-5,i,i,i,i
Cc1nc(NC(=O)CSc2nnnn2Cc2ccccc2)sc1C,5.0*,i,i,i,i
CN(C)c1ccc(/C=N/NC(=O)CSc2ccccn2)cc1,0,i,i,i,i
Cc1nc2cc(Cl)c(Cl)cc2n1-c1ccccn1,-6,i,i,i,i
CCOC(=O)NC1(C(F)(F)F)C(=O)NC(C)=C1C(=O)OC (configuration not stated),4.9*,i,i,i,i
N#Cc1ccc(COC(=O)CCc2c[nH]c3ccccc23)cc1,-15,i,i,i,i
O=C(CCNc1ccc(Cl)c(C(F)(F)F)c1)c1ccco1,-12,i,-7.3*,i,i
O=C(Nc1ccc(Oc2ccc(NC(=O)Nc3ccc([N+](=O)[O-])cc3)cc2)cc1)Nc1ccc([N+](=O)[O-])cc1,-18,i,i,i,8*
CCC(=O)O/N=C(\N)c1ccc(Oc2cc(C)c(Cl)c(C)c2)c([N+](=O)[O-])c1,-10,i,i,i,i
CSCCC(NC(=O)c1ccco1)C(=O)NCC1CCCO1 (configuration not stated),nt,nt,nt,i,nt
C/C(=N/NC(=O)c1cc2ccccc2cc1O)c1ccco1,25*,35*,i,i,i
C=CCn1c(C)nnc1SCC(=O)NC1CCCCC1,-4,i,i,i,i
C=CCn1c(=S)[nH]c2nc3c(cc2c1=O)CCCC3,5.9*,9*,i,i,i
CCN(CC)c1ccc(NC(=S)NC(=O)c2cccs2)cc1,6.5*,i,i,i,i
N/C(=N\OC(=O)CSc1ccccc1)c1ccncc1,-1,i,i,i,i
Cc1[nH]c2ccccc2c1CCN(Cc1cccnc1)C(=S)Nc1cccc(F)c1,-26,i,-7.5*,i,i
CCCCCCn1c(-c2cccs2)n[nH]c1=S,7.9*,i,i,i,i
COc1cc(OC)c(NC(=S)Nc2cc(Cl)cc(Cl)c2)cc1Cl,-11,i,i,i,10*
Cc1ccc(OCC(=O)N/N=C/c2cc([N+](=O)[O-])ccc2N2CCCCC2)cc1,-6,i,-7.4*,i,i
c1coc(CNc2ncnc3sc4c(c23)CCCCC4)c1,-21,i,i,i,i
SMILES,hERG rescue,KCNQ1 pot,KCNK9 inh,KCNK3 block,KCNQ1 inh
Cc1cc(Br)ccc1OCC(=O)NNC(=O)Cc1ccccc1,-7,i,i,i,i
Cc1ccc(-n2ncc3c(=O)n(CC(=O)N4CCN(c5ccccc5F)CC4)cnc32)cc1C,0,7*,i,i,i
O=C(Cc1ccccc1)N/N=C/c1ccc2cccc(O)c2n1,9.4*,i,i,i,i
Cc1noc(C)c1/C=N/Nc1ccccn1,6.4*,i,i,i,i
CCN(Cc1ccccc1)C(c1ccccn1)c1nnnn1C(C)(C)CC (configuration not stated),-5,i,-8*,i,i
Cc1cc2ccccn2c1C(=O)c1ccc(Cl)cc1,-7,i,i,i,i
COC(=O)C1=C(C)NC(=O)NC1c1ccc(-c2ccc(Cl)cc2)o1 (configuration not stated),-12,i,i,i,i
O=c1cc(S(=O)(=O)Cc2ccccc2)[nH]c(=O)[nH]1,nt,nt,nt,i,nt
